Values belong to the compound of their own block, whether it stands above or below them.
Columns and labels:
Gamma-secretase [1] = experiment: Modulation of gamma secretase in human H4 cells expressing human wild type APP assessed as inhibition of amyloid beta 42 production after 22 hrs by electrochemiluminescence assay; format: cell-based
Procedure, shortened: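 H4 cells overexpressing human APPwt, 10,000/well, were exposed to compound 22 h at 37°C, 5% CO2. Supernatant was diluted with medium on an MSD anti-Aβ42 plate and detected with S-tag 6E10 (1:50, 1 h). Read-out was electrochemiluminescence.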

Rattus norvegicus [2] = experiment: In vivo modulation of gamma secretase in rat brain homogenate assessed as decrease in amyloid beta 42 levels at 30 mg/kg, po measured after 3 hrs by electrochemiluminescence assay relative to control; format: functional; set-up: scale not given: the % may be the effect or the level left
Procedure, shortened: (§1)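 Rats dosed orally with compound in 0.5% Natrosol/0.01% Tween 80, then anesthetized (Ketavet, Inactin i.p.) and decapitated 3 h later. Brain slices were homogenized in 20 mM Tris pH 8.5 + 0.2% Triton X-100 (5-fold v/w) and spun 1 h at 210,000 x g, 4°C. Aβ42 in the supernatant was read by MSD electrochemiluminescence with S-tag 4G8 detection.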

[3] = Apparent permeability from apical to basolateral side in MDCK cells expressing human MDR1 at 1 uM at pH 7.4; format: ADME, cell-based, Canis lupus familiaris; conditions: dog, MDCK-MDR1, pH 7.4
Procedure, shortened: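 MDCK-MDR1 monolayers; transport measured apical-to-basal and basal-to-apical at pH 7.4, 37°C, starting from 1 µM in the donor compartment; apparent permeability coefficients derived.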

Cytochrome P450 3A4 = Cytochrome P450 3A4 (Homo sapiens, UniProt P08684); experiment: Inhibition of CYP3A4 in human liver microsomes using testosterone as substrate in presence of NADPH by LC-MS/MS analysis; format: ADME
Chain of Cytochrome P450 3A4 (P08684 whole entry): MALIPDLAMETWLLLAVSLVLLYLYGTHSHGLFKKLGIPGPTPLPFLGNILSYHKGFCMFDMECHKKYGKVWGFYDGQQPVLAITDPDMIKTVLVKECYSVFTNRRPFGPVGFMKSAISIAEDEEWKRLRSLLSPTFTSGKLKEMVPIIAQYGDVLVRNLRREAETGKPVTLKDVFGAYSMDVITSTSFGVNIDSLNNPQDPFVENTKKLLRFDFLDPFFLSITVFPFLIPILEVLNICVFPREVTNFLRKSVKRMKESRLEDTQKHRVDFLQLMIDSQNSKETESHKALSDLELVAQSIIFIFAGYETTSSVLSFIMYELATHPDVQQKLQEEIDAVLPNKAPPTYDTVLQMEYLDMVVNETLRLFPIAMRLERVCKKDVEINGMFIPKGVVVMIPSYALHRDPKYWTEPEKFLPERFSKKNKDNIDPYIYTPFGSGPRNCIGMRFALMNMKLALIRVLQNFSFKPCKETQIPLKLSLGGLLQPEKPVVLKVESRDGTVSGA
Procedure, shortened: (§2)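 Human pooled liver microsomes (0.1 mg/ml) at 37°C in 0.1 M Tris with 5 mM MgCl2. Substrates were dextromethorphan 7 µM (2D6), diclofenac 4 µM (2C9), (S)-mephenytoin 30 µM (2C19) and testosterone 60 µM (3A4). Test compound ran at five concentrations. Reactions were started with 1 mM NADPH and stopped by cooling to 8°C plus acetonitrile. Metabolite was read by LC-MS/MS against an isotope internal standard, relative to no-compound control.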

[4] = Clearance in Han Wistar rat at 1 umol/kg, iv administered as bolus by LC/MS/MS analysis; format: ADME, organism-based; conditions: in vivo
Procedure, shortened: (§3)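 Female fed Han Wistar rats received the compound as an i.v. solution. Blood was sampled at several time points and EDTA plasma prepared. Plasma levels were quantified by LC/MS/MS after acetonitrile precipitation, and PK parameters were calculated by non-compartmental analysis.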

[5] = Unbound brain concentration in rat brain at 30 mg/kg, po measured after 3 hrs by LC/MS/MS analysis; format: ADME, organism-based; conditions: in vivo
Procedure, shortened: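 Unbound brain concentration estimated from unbound plasma exposure 3 h after oral dosing, assuming equal plasma–brain distribution. Plasma sampled after dosing in 0.5% Natrosol/0.01% Tween 80 and quantified by LC/MS/MS.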

Rattus norvegicus [6] = experiment: Decrease in total amyloid beta 42 levels in rat brain homogenate at 30 mg/kg, po measured after 3 hrs by electrochemiluminescence assay relative to control; set-up: scale not given: the % may be the effect or the level left; conditions: in vivo
[7] = Mean residence time in Han Wistar rat at 1 umol/kg, iv administered as bolus by LC/MS/MS analysis; format: ADME, organism-based; conditions: in vivo; procedure, shortened: as §3
hERG (KCNH2) [8] = molecular target: T1, hERG (KCNH2) (Homo sapiens, UniProt Q12809); experiment: Inhibition of human ERG at 1 uM by patch clamp assay relative to control
T1 sequence (Q12809 whole entry): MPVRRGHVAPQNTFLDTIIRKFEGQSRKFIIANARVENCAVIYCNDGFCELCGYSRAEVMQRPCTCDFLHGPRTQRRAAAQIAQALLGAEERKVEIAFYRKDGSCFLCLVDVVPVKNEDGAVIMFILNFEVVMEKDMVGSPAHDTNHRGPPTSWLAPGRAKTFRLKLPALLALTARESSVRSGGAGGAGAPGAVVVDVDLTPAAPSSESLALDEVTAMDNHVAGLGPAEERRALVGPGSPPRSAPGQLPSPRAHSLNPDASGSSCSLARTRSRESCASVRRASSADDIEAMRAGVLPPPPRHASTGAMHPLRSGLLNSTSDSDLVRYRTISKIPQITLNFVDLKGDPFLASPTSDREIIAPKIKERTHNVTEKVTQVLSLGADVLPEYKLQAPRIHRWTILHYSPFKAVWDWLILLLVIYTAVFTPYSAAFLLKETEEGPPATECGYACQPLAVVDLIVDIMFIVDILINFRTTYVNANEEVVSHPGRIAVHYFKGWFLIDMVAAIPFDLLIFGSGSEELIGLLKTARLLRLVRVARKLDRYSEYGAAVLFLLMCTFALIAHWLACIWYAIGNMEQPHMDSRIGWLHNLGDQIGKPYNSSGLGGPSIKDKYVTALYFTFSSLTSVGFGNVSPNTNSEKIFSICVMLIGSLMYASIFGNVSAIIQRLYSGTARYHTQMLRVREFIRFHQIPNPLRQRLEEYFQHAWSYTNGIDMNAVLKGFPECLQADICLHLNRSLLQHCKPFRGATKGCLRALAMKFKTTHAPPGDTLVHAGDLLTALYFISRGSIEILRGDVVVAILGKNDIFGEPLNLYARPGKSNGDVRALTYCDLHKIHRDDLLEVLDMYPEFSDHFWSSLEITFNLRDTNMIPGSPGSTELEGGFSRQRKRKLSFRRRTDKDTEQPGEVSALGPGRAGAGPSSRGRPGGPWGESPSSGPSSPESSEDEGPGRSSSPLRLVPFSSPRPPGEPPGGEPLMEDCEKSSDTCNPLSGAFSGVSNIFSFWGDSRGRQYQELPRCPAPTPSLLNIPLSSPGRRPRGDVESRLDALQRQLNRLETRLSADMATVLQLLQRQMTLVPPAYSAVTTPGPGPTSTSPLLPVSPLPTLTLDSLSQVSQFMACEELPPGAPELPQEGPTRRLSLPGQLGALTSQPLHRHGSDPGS

Gamma-secretase [9] = experiment: Modulation of gamma-secretase in human E6 cells expressing HeLaTetON-NotchdeltaE-NLuc/CLuc-RBP assessed as notch cleavage after 16 hrs by bioluminescence assay; format: ADME, cell-based
Rattus norvegicus [10] = experiment: In vivo modulation of gamma secretase in rat brain homogenate assessed as decrease in amyloid beta 42 levels at 25 mg/kg, po measured after 3 hrs by electrochemiluminescence assay relative to control; format: functional; set-up: scale not given: the % may be the effect or the level left; procedure, shortened: as §1
[11] = Drug uptake in Han Wistar rat muscle at 10 umol/kg, po administered via gavage measured 3 hrs post dose by LC/MS/MS analysis; format: ADME, organism-based, Muscle tissue; conditions: read-out: Drug uptake
Procedure, shortened: (§4)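 Fasted female Han Wistar rats were dosed by oral gavage as a Natrosol suspension. Animals were sacrificed 3 h later and plasma and tissues collected and frozen. Concentrations were measured by LC/MS/MS after acetonitrile precipitation.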

Rattus norvegicus [12] = experiment: Decrease in total amyloid beta levels in rat brain homogenate at 30 mg/kg, po measured after 3 hrs by electrochemiluminescence assay relative to control; set-up: scale not given: the % may be the effect or the level left; conditions: in vivo
[13] = Drug uptake in Han Wistar rat brain at 10 umol/kg, po administered via gavage measured 3 hrs post dose by LC/MS/MS analysis; format: ADME, organism-based; conditions: read-out: Drug uptake; procedure, shortened: as §4
[14] = Ratio of drug uptake in Han Wistar rat muscle to brain at 10 umol/kg, po administered via gavage measured 3 hrs post dose by LC/MS/MS analysis; format: ADME, organism-based; conditions: in vivo
Procedure, shortened: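 Fasted female Han Wistar rats given 10 µmol/kg orally; sacrificed 3 h post dose, tissues collected and frozen; samples acetonitrile-precipitated, supernatant diluted 1:100 and quantified by LC-ESI-MS/MS; muscle-to-brain concentration ratio.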

[15] = Volume of distribution at steady state in Han Wistar rat at 1 umol/kg, iv administered as bolus by LC/MS/MS analysis; format: ADME, organism-based; conditions: in vivo, read-out: Vdss; procedure, shortened: as §3
[16] = Ratio of drug uptake in Han Wistar rat brain to plasma at 10 umol/kg, po administered via gavage measured 3 hrs post dose by LC/MS/MS analysis; format: ADME, organism-based; procedure, shortened: as §4
Cytochrome P450 2C8 = molecular target: T2, Cytochrome P450 2C8 (Homo sapiens, UniProt P10632); experiment: Inhibition of CYP2C8 in human liver microsomes in presence of NADPH by LC-MS/MS analysis; format: ADME
T2 sequence (P10632 whole entry): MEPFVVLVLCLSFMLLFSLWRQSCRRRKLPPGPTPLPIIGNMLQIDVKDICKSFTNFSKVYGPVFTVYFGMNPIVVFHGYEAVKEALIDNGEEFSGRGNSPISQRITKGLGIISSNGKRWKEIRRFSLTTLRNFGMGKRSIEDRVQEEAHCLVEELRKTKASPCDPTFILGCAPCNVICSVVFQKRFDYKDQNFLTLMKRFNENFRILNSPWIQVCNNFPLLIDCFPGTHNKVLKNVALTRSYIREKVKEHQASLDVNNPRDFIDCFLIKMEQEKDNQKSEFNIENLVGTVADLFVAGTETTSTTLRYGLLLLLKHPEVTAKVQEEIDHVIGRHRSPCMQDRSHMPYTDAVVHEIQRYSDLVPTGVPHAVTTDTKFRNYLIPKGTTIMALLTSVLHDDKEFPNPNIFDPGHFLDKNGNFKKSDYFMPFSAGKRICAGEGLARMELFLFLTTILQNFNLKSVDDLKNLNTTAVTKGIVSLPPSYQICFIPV

Cytochrome P450 2D6 = Cytochrome P450 2D6 (Homo sapiens, UniProt P10635); experiment: Inhibition of CYP2D6 in human liver microsomes using dextromethorphan as substrate in presence of NADPH by LC-MS/MS analysis; format: ADME; procedure, shortened: as §2
Chain of Cytochrome P450 2D6 (P10635 whole entry): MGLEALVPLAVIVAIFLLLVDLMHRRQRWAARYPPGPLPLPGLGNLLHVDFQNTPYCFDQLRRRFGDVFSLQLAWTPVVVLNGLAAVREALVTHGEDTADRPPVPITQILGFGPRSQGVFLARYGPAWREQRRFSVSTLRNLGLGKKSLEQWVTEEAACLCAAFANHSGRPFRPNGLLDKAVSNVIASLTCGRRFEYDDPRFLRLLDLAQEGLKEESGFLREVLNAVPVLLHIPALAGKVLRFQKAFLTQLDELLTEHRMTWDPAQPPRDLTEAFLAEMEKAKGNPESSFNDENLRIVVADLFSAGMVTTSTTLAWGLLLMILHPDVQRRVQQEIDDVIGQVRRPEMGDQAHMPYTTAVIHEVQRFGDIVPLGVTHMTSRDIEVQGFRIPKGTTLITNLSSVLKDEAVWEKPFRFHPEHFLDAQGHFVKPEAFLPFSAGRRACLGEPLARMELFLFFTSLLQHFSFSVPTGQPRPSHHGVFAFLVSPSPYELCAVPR

[17] = Efflux ratio of apparent permeability from […] in MDCK cells expressing human MDR1 at 1 uM at pH 7.4; format: ADME, cell-based, Canis lupus familiaris; conditions: dog, pH 7.4, 1 µM
Procedure, shortened: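 MDCK-MDR1 monolayers, pH 7.4, 37°C; transport measured apical-to-basal and basal-to-apical from 1 µM initial donor concentration; apparent permeability coefficients derived for each direction, ratio taken.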

Cytochrome P450 2C9 = Cytochrome P450 2C9 (Homo sapiens, UniProt P11712); experiment: Inhibition of CYP2C9 in human liver microsomes using diclofenac as substrate in presence of NADPH by LC-MS/MS analysis; format: ADME; procedure, shortened: as §2
Chain of Cytochrome P450 2C9 (P11712 whole entry): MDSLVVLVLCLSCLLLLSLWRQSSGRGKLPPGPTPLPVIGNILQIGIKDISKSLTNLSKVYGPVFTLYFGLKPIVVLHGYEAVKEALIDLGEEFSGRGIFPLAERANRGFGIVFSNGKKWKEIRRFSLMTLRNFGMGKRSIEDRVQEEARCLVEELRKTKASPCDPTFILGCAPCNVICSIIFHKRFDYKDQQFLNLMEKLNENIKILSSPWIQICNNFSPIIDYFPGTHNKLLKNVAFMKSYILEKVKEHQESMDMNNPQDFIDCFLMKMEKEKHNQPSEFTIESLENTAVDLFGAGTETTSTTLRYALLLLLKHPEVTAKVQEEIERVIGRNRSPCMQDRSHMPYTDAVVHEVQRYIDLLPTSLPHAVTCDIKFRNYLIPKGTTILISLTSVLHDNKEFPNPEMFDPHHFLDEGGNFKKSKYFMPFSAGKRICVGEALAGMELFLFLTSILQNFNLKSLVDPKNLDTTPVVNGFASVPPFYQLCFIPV

hERG (KCNH2) [18] = molecular target: T1, hERG (KCNH2); experiment: Inhibition of human ERG at 10 uM by patch clamp assay relative to control
[19] = Protein binding in rat plasma at 1 uM after 5 hrs by equilibrium dialysis based LC-MS/MS analysis; format: ADME, cell-free; conditions: read-out: PPB (converted)
Procedure, shortened: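 Equilibrium dialysis: rat EDTA plasma spiked to 1 µM final, dialysed against PBS with dextran (pH 7.4) across a 5–10 kDa membrane. Run 5 h at 37°C; both sides analyzed by HPLC-MS/MS.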

Cytochrome P450 2C19 = Cytochrome P450 2C19 (Homo sapiens, UniProt P33261); experiment: Inhibition of CYP2C19 in human liver microsomes using (S)-mephenytoin as substrate in presence of NADPH by LC-MS/MS analysis; format: ADME; procedure, shortened: as §2
Chain of Cytochrome P450 2C19 (P33261 whole entry): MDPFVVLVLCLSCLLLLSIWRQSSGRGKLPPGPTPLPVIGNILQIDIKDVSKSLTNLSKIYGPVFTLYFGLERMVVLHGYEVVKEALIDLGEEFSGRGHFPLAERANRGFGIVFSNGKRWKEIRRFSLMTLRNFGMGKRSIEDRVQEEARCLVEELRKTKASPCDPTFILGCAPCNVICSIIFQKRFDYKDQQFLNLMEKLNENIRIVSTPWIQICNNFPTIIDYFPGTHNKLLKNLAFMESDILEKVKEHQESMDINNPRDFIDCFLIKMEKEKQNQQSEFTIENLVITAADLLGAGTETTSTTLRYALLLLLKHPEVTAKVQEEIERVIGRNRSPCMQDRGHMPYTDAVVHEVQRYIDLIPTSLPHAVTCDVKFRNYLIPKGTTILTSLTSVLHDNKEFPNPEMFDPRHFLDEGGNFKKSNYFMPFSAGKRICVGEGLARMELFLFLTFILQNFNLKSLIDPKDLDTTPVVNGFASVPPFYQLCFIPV

[20] = Drug uptake in Han Wistar rat plasma at 10 umol/kg, po administered via gavage measured 3 hrs post dose by LC/MS/MS analysis; format: ADME, organism-based; procedure, shortened: as §4
[21] = Modulation of gamma secretase in rat E18 cells assessed as inhibition of amyloid beta 42 production after 22 hrs by electrochemiluminescence assay; format: cell-based

SMILES: CCc1nnn2c1CCC(Nc1nc3c(-c4ccc(F)cc4C)cccn3n1)C2 (centres undefined)
IC50 (Gamma-secretase [1]): 740 nM

SMILES: CCn1ncc2c1CCC(Nc1nc3c(-c4cncc(Cl)c4)cccn3n1)C2 (centres undefined)
IC50 (Gamma-secretase [1]): 40 nM

SMILES: CCn1ncc2c1CCC(Nc1nc3c(-c4ccc(OC)nc4)cccn3n1)C2 (centres undefined)
IC50 (Gamma-secretase [1]): 90 nM

SMILES: Cc1cc(F)ccc1-c1cccn2nc(Nc3ccc4c(cnn4C)c3)nc12
IC50 (Gamma-secretase [1]): 1200 nM

SMILES: CCn1ncc2c1CCC(Nc1nc3c(-c4cc(F)c(F)c(F)c4)cccn3n1)C2 (centres undefined)
IC50 (Gamma-secretase [1]): 30 nM

SMILES: CCn1ncc2c1CCC(Nc1nc3c(-c4cccnc4C)cccn3n1)C2 (centres undefined)
IC50 (Gamma-secretase [1]): 680 nM

SMILES: CCn1ncc2c1CCC(Nc1nc3c(-c4cncc(C)c4)cccn3n1)C2 (centres undefined)
IC50 (Gamma-secretase [1]): 200 nM

SMILES: CCn1ncc2c1CC[C@@H](Nc1nc3c(-c4ccc(F)cc4C)cccn3n1)C2
Activity (Rattus norvegicus [2]): 47%
Papp A→B at 1 µM [3]: 78 ×10⁻⁶ cm/s
IC50 (Cytochrome P450 3A4): > 50000 nM
clearance [4]: 40 mL/min/kg
Cp(f) [5]: 30 nM
Activity (Rattus norvegicus [6]): 3%
MRT [7]: 36 min
inhibition at 1 µM (hERG (KCNH2) [8]): 8%
IC50 (Gamma-secretase [9]): > 30000 nM
Activity (Rattus norvegicus [10]): 53%
concentration at 3 h [11]: 2600 nM
Activity (Rattus norvegicus [12]): 5%
IC50 (Gamma-secretase [1]): 40 nM
concentration at 3 h [13]: 2990 nM
Ratio [14]: 0.9
Vd [15]: 1.5 L/kg
Kp at 3 h [16]: 1.1
IC50 (Cytochrome P450 2C8): 9500 nM
IC50 (Cytochrome P450 2D6): > 50000 nM
Ratio [17]: 0.7
IC50 (Cytochrome P450 2C9): 25000 nM
inhibition at 10 µM (hERG (KCNH2) [18]): 39%
fraction unbound at 5 h, 1 µM [19]: 0.012
IC50 (Cytochrome P450 2C19): 36000 nM
concentration at 3 h [20]: 2680 nM
IC50 [21]: 40 nM

SMILES: CCn1ncc2c1CC[C@@H](Nc1nc3c(-c4ccc(F)c(Cl)c4)cccn3n1)C2
IC50 (Gamma-secretase [1]): 9 nM

SMILES: CCn1ncc2c1CCC(Nc1nc3c(-c4ccc(F)cc4)cccn3n1)C2 (centres undefined)
IC50 (Gamma-secretase [1]): 180 nM

SMILES: CCc1nnc2n1CCC(Nc1nc3c(-c4ccc(F)cc4C)cccn3n1)C2 (centres undefined)
IC50 (Gamma-secretase [1]): 1390 nM

SMILES: CCn1ncc2c1CCC(Nc1nc3c(-c4ccc(N(C)C)nc4)cccn3n1)C2 (centres undefined)
IC50 (Gamma-secretase [1]): 50 nM

Further compounds by falling IC50 (Gamma-secretase [1]), results first:

IC50 (Gamma-secretase [1]): 4570 nM
SMILES: Cc1cc(F)ccc1-c1cccn2nc(NC3CCc4[nH]ncc4C3)nc12 (centres undefined)

IC50 (Gamma-secretase [1]): 3400 nM
SMILES: Cc1cc(F)ccc1-c1cccn2nc(NC3CCc4c(cnn4CC(C)C)C3)nc12 (centres undefined)

IC50 (Gamma-secretase [1]): 2770 nM
SMILES: CCCCn1ncc2c1CCC(Nc1nc3c(-c4ccc(F)cc4C)cccn3n1)C2 (centres undefined)

IC50 (Gamma-secretase [1]): 350 nM
SMILES: CCn1ncc2c1CCC(Nc1nc3c(-c4cccnc4)cccn3n1)C2 (centres undefined)

IC50 (Gamma-secretase [1]): 200 nM
SMILES: CCn1ncc2c1CCC(Nc1nc3c(-c4cncc(OC)c4)cccn3n1)C2 (centres undefined)

IC50 (Gamma-secretase [1]): 120 nM
SMILES: CCn1ncc2c1CCC(Nc1nc3c(-c4cnccc4OC)cccn3n1)C2 (centres undefined)

IC50 (Gamma-secretase [1]): 70 nM
SMILES: CCn1ncc2c1CCC(Nc1nc3c(-c4ccccc4)cccn3n1)C2 (centres undefined)

— ChEMBL document CHEMBL4118159, “Discovery of tetrahydroindazoles as a novel class of potent and in vivo efficacious gamma secretase modulators” (Bioorg Med Chem, 2018)
